Compounds with a hit are over-represented: about 0.073% of the library has one in this group of screens.
Pf gamet viab – late stage P. falciparum gametocyte viability inhibitors, primary screen, ATP luminescence, HTS; P. falciparum stage V gametocytes, 24 h; inhibition, % at 10.9 µM; actives 0.065% (n = 150,000);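 active = inhibition above the mean plus 3 SD of compounds within the control limits, set per campaign, cut at about 38% in these data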
Biofilm kill mix – clotrimazole potentiators killing C. albicans biofilm, primary screen, 4-compound mixtures | AID 1242, 2008 | actives 0.02% (n = 120,000) | inhibition, % at 7.6 µM | C. albicans biofilm persisters + clotrimazole, fluorescence viability; primary screen in compound mixtures of four per well;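 also: compounds exposed to preformed 24 h biofilms for 48 h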
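System: C. albicans CAF4-2 wild-type biofilms; Medium: RPMI/MOPS medium, pH 7.0; Reagent: Clotrimazole, 50 µg/mL; Times: biofilm formation 24 h, compound exposure 48 h, 37 °C; Detection: 2-h Alamar Blue fluorescence, 535/590 nm excitation/emission; Evaluation: percent inhibition of biofilm viability.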
Numbers stand for hits; n = inactive; x = no result given.

SMILES	Pf gamet viab	Biofilm kill mix
CCN(CC)Cc1ccccc1Sc1ccccc1	n	n
C#CC[N+]1(CC#Cc2ccccc2)CCOCC1	n	x
Cc1nn(-c2ccccc2)c(N2CCCCC2)c1/C=N/O	n	x
CCC(=O)NC(=S)Nc1ccccc1C(=O)NC1CCCCC1	n	n
CCCNC(=O)c1nnsc1S(=O)(=O)c1ccc(Cl)cc1	n	34
COc1cccc(-n2cnc3sc(C)cc3c2=O)c1	n	n
Cc1ncc(CN2CCC(CO)(Cc3ccccc3)CC2)s1	n	n
Cc1ccc(C2=NN(C(=O)CCCC(=O)O)C(c3ccc4c(c3)OCO4)C2)cc1 (centres undefined)	n	x
CC(C)CCN1CCN(Cc2ccc(N3CCNC3=O)cc2)CC1CCO (centres undefined)	n	n
CCCNC(=O)c1nnsc1S(=O)c1ccc(Cl)cc1 (centres undefined)	n	n
CS(=O)(=O)c1[nH]nc(-c2ccccc2)c1C#N	n	n
O=C(O)c1ccc(N=c2oc3cc(O)ccc3cc2C(=O)NCc2ccccc2)cc1	42	n
COc1ccc(-n2cc(C(=O)Nc3cc([N+](=O)[O-])ccc3OC)c3ccccc3c2=O)cc1	x	n
C/C(CCS(=O)(=O)c1ccccc1)=N/O	38	n
COc1ccc(OC)c(NC(=S)N2CCN(Cc3ccccc3)CC2)c1	n	n
CCCc1cc(=O)[nH]c(SCC(=O)N2CCN(S(=O)(=O)c3ccccc3)CC2)n1	n	n
C=CCNC(=O)c1ccccc1NC(=O)Cc1ccccc1[N+](=O)[O-]	n	n
COc1ccc(OC)c(NC(=S)N2CCC(C(O)(c3ccccc3)c3ccccc3)CC2)c1	57	n
Cc1ccc(NC(=S)/C(=C(\[O-])c2ccc(F)cc2)[n+]2ccccc2)cc1	39	n
Cc1ccc(C)c(N2CCN(C(=O)Cc3ccc(-n4c(=O)[nH]c5ccsc5c4=O)cc3)CC2)c1	39	n
CCOC(=O)c1cnn(-c2ccccc2)c1NC(=O)CN1CCCCC1	n	n
Cc1ccc(/C=C/C(=O)NC2CCS(=O)(=O)C2)cc1 (centres undefined)	n	n
CN(C)c1ccnc(Nc2ccc(O)cc2)c1C#N	n	n
C/C(CS(=O)(=O)c1ccccc1)=N\O	x	n
CCOC(=O)CC1CCCCN1Cc1cn(C)nc1-c1ccc2c(c1)OCCO2 (centres undefined)	42	n
SMILES	Pf gamet viab	Biofilm kill mix
Cc1cc2c(cc1C)C(c1cccc([N+](=O)[O-])c1)CC(=O)N2 (centres undefined)	51	n
O=C(NC1CCCCCC1)C1c2ccccc2C(=O)N1Cc1cccs1 (centres undefined)	n	n
COC(=O)c1ccc(OC)c(Cn2c(=O)n(C)c(=O)c3ccccc32)c1	n	x
Cc1ccc(C)c(-n2[nH]c3c4c(ccc3c2=O)C(=O)c2ccccc2C4=O)c1	x	n
CNC(=O)CSc1cn(CC(=O)N(C(C)C)C(C)C)c2ccccc12	n	n
CCCc1cc(=O)[nH]c(SCC(=O)N2CCN(S(=O)(=O)c3ccc4ccccc4c3)CC2)n1	64	n
Cc1ccc(Cc2cnc(NC(=O)C3=NCCN3)s2)cc1	n	n
Cc1ccc(C)c(NC(=S)/C(=C(\[O-])c2ccc(OC(F)F)cc2)[n+]2ccccc2)c1	x	n
CC(C)(C)C(=O)Nc1cccc(OC(F)(F)C(F)Cl)c1 (centres undefined)	n	n
COCC1CCCCN1Cc1cn(-c2ccccc2)nc1-c1ccc2c(c1)OCO2 (centres undefined)	n	n
Nn1c(-c2ccccc2)nc2cc(Cl)ccc2c1=O	n	x
O=C(Nc1cccs1)OCCN1CCN(Cc2ccccc2)CCC1=O	x	n
Cc1cccc(N2CCN(C(=O)Cc3ccc(-n4c(=O)[nH]c5ccsc5c4=O)cc3)CC2)c1C	n	n
COc1ccc2cc(C(=O)NCc3ccccc3)c(=Nc3ccc(C(=O)O)cc3)oc2c1	x	n
O=[N+]([O-])c1ccc(O)c2cccnc12	n	n
COc1cc(C2CC(=O)Nc3cc(C)c(C)cc32)cc(OC)c1OC (centres undefined)	n	n
O=C1c2ccccc2C(O)N1Cc1cccs1 (centres undefined)	55	n
COc1ccccc1N1CCN(CCCCOc2ccc(C)cc2C)CC1	n	x
O=C(NCc1ccc(F)cc1)C1CCN(S(=O)(=O)N2CCCC2)CC1	n	n
Cc1nn(-c2ccccc2)c(N2CCCC2)c1C=O	40	n
CC(C)C(=O)NC(=S)Nc1ccccc1C(=O)NC1CCCCC1	52	n
O=[N+]([O-])c1ccc(O)c2ncccc12	x	32
C(#Cc1ccccc1)C[N+]1(CC#Cc2cccc3ccccc23)CCOCC1	n	45
O=C(/C=C/c1ccccc1)NC1CCS(=O)(=O)C1 (centres undefined)	63	n
Cc1ccc(CNC(=O)C2CCN(S(=O)(=O)N3CCCCC3)CC2)cc1	40	n
Cc1ccc(-n2[nH]c3c4c(ccc3c2=O)C(=O)c2ccccc2C4=O)cc1	61	n
O=C(Nc1ncc(Cc2ccccc2)s1)C1=NCCN1	38	n

Bioassay records as filed in PubChem BioAssay.
